≈ marks a conversion by molar mass, not a printed value. Calls of active or inactive are those of the source. The calls are words filed in the database; no cut-off is given here.

Data on eight molecules can be found in ChEMBL document CHEMBL1944556, “Natural Product Based 6-Hydroxy-2,3,4,6-tetrahydropyrrolo[1,2-a]pyrimidinium Scaffold as A New Antifungal Template” (ACS Med Chem Lett, 2011).

Series [1] deals with Aspergillus fumigatus. Briefly: Antifungal activity against Aspergillus fumigatus ATCC 90906 at 20 ug/ml. The format is functional, organism-based.
Series [2] concerns Cryptococcus neoformans. Briefly: Antifungal activity against Cryptococcus neoformans ATCC 90113. It is filed as functional. In outline: (§1)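 Read-outs were MIC and MFC, in μg/mL. MFC is the lowest concentration that kills the fungus.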
The test system of series [3] is Candida albicans. Briefly: Antifungal activity against Candida albicans ATCC 90028. It is filed as functional. The method in brief:
as §1

Series [4] relates to Candida albicans. Briefly: Antifungal activity against Candida albicans ATCC 90028 at 20 ug/ml. It is filed as functional, organism-based.
In series [5] the test system is Vero. The experiment in a line: Cytotoxicity against african green monkey Vero cells. The following applies: Chlorocebus sabaeus. The format is cell-based.
A short description of series [6]: Selectivity index of IC50 for african green monkey Vero cells to MFC for Cryptococcus neoformans ATCC 90113. It is filed as toxicity, cell-based. The following applies: read-out: Selectivity Index. In outline:
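The index is the Vero cell cytotoxicity IC50 divided by the MFC against C. neoformans.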

Series [7] relates to Aspergillus fumigatus. Briefly: Antifungal activity against Aspergillus fumigatus ATCC 90906. It is filed as functional. In outline: as §1
In series [8] the test system is Candida tropicalis. The experiment in a line: Antifungal activity against Candida tropicalis ATCC 750 at 160 ug/ml. It is filed as functional, organism-based.
Series [9] concerns Candida albicans. The experiment in a line: Antifungal activity against Candida albicans ATCC 60193. It is filed as functional.
Series [10] deals with Candida parapsilosis. Briefly: Antifungal activity against Candida parapsilosis ATCC 22019 at 160 ug/ml. The format is functional, organism-based.
For series [11], the system named is Candida albicans. Briefly: Antifungal activity against fluconazole-resistant Candida albicans isolate 1 isolated from AIDS patient at 160 ug/ml. The format is functional, organism-based.
The test system of series [12] is Candida albicans. Briefly: Antifungal activity against Candida albicans ATCC 90028 at 160 ug/ml. The format is functional, organism-based.
Series [13] has as its system Aspergillus fumigatus. The experiment in a line: Antifungal activity against Aspergillus fumigatus ATCC 204305 at 160 ug/ml. The format is functional, organism-based.
In series [14] the test system is Cryptococcus bacillisporus. The experiment in a line: Antifungal activity against fluconazole-resistant Cryptococcus gattii ATCC 32609. The format is functional.
The subject of series [15] is Candida albicans. The experiment in a line: Antifungal activity against Candida albicans ATCC 60193 at 160 ug/ml. It is filed as functional, organism-based.
Series [16] concerns Aspergillus flavus. Briefly: Antifungal activity against Aspergillus flavus ATCC 204304 at 160 ug/ml. It is filed as functional, organism-based.
Series [17] relates to Aspergillus niger. Briefly: Antifungal activity against Aspergillus niger ATCC 16404 at 160 ug/ml. It is filed as functional, organism-based.
Series [18] concerns Candida albicans. The experiment in a line: Antifungal activity against Candida albicans ATCC 32354 at 160 ug/ml. The format is functional, organism-based.
Series [19] deals with Candida albicans. Briefly: Antifungal activity against fluconazole-resistant Candida albicans isolate 1 isolated from AIDS patient. The format is functional.
Series [20] deals with Cryptococcus neoformans. The experiment in a line: Antifungal activity against Cryptococcus neoformans ATCC 66031. The format is functional.
Series [21] concerns Candida albicans. The experiment in a line: Antifungal activity against Candida albicans ATCC 14053 at 160 ug/ml. It is filed as functional, organism-based.
In series [22] the test system is Candida albicans. Briefly: Antifungal activity against amphotericin-B-resistant Candida albicans ATCC 200955 at 160 ug/ml. The format is functional, organism-based.
Series [23] relates to Candida albicans. The experiment in a line: Antifungal activity against Candida albicans ATCC 14053. The format is functional. The method in brief:
as §1

The subject of series [24] is Candida albicans. Briefly: Antifungal activity against fluconazole-resistant Candida albicans isolate 17 isolated from AIDS patient at 160 ug/ml. It is filed as functional, organism-based.
Series [25] has as its system Pichia kudriavzevii. Briefly: Antifungal activity against intrinsically fluconazole-resistant Candida krusei ATCC 6258. The format is functional.
For series [26], the system named is Nakaseomyces glabratus. The experiment in a line: Antifungal activity against intrinsically fluconazole-resistant Candida glabrata ATCC 90030 at 160 ug/ml. The format is functional, organism-based.
Series [27] relates to Nakaseomyces glabratus. Briefly: Antifungal activity against intrinsically fluconazole-resistant Candida glabrata ATCC 90030. The format is functional.
In series [28] the test system is Aspergillus fumigatus. The experiment in a line: Antifungal activity against Aspergillus fumigatus ATCC 13073 at 160 ug/ml. The format is functional, organism-based.
In series [29] the test system is Candida albicans. Briefly: Antifungal activity against amphotericin-B-resistant Candida albicans ATCC 200955. It is filed as functional.
Series [30] deals with Candida tropicalis. Briefly: Antifungal activity against Candida tropicalis ATCC 750. It is filed as functional.
The subject of series [31] is Aspergillus fumigatus. Briefly: Antifungal activity against Aspergillus fumigatus ATCC 90906 at 160 ug/ml. It is filed as functional, organism-based.
Series [32] deals with Candida albicans. The experiment in a line: Antifungal activity against Candida albicans ATCC 32354. The format is functional.
The subject of series [33] is Candida parapsilosis. Briefly: Antifungal activity against Candida parapsilosis ATCC 22019. It is filed as functional. The following applies: Lodderomyces parapsilosis.
Series [34] deals with Aspergillus fumigatus. The experiment in a line: Antifungal activity against Aspergillus fumigatus ATCC 204305. It is filed as functional.
The subject of series [35] is Candida albicans. The experiment in a line: Antifungal activity against fluconazole-resistant Candida albicans isolate 17 isolated from AIDS patient. It is filed as functional.
Series [36] relates to Cryptococcus neoformans. The experiment in a line: Antifungal activity against Cryptococcus neoformans ATCC 90113 at 20 ug/ml. The format is functional, organism-based.
Series [37] deals with Aspergillus fumigatus. Briefly: Antifungal activity against Aspergillus fumigatus ATCC 13073. The format is functional. The method in brief: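 Panel of 23 fungal strains assayed by the group's previously published protocol. Read-outs in μg/mL are the MIC and the MFC, the lowest concentration that kills the fungus. The highest concentration tested was 160 μg/mL, or 5 μg/mL for some agents.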

Series [38] has as its system Aspergillus flavus. Briefly: Antifungal activity against Aspergillus flavus ATCC 204304. It is filed as functional. In outline: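 Panel of 23 fungal strains assayed by the group's previously published protocol. Read-outs in μg/mL are the MIC and the MFC, the lowest concentration that kills the fungus.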
In series [39] the test system is Aspergillus niger. The experiment in a line: Antifungal activity against Aspergillus niger ATCC 16404 at 5 ug/ml. It is filed as functional, organism-based.

Consider `CCCCCCCCCCC1(O)C=CC2=[N+](C)CCCN21.[I-]` (centres undefined), for which the result in [1] and in [4] was inactive. The molecule also registered an MFC in [2] of 10 µg/mL. Further, the minimum inhibitory concentration (MIC) in series [2] turned out to be 10 µg/mL; in [3], 20 µg/mL. The midpoint of inhibition in series [5], the IC50, lay at 21.3 µg/mL. The selectivity ratio in series [6] was found to be 2.
With `CCCCCCCCCCCCCCCCC1(O)C=CC2=[N+](C)CCCN21.[I-]` (centres undefined), the MFC amounted to 1.25 µg/mL in [2], 2.5 µg/mL in series [3] and 5 µg/mL in [7]. The minimum inhibitory concentration (MIC) in series [2] came out at 1.25 µg/mL; in [3] it was 2.5 µg/mL; in series [7], 5 µg/mL. In [5], this molecule displayed an IC50 of 16 µg/mL. Further, the selectivity ratio in series [6] came out at 13.
As for `OC(Cn1cncn1)(Cn1cncn1)c1ccc(F)cc1F` [FLUCONAZOLE], the result in series [8], in series [10], in series [11], in series [12], in series [13] and in [15] was inactive. Also, the outcome in series [16], in series [17], in series [18], in [21], in series [22] and in [24] was inactive. Moreover, the result in [26], in series [28] and in series [31] was inactive. The minimal inhibitory concentration (MIC) in series [9] worked out at 0.2 µg/mL (≈ 0.653 µM); in series [14] it was 50 µg/mL (≈ 163 µM); in [19], 10.4 µg/mL (≈ 33.9 µM); in series [20] it was 3.91 µg/mL (≈ 12.8 µM); in [2] it was 9.38 µg/mL (≈ 30.6 µM); in [23] it was 0.25 µg/mL (≈ 0.816 µM). The MIC in series [25] was 45 µg/mL (≈ 147 µM); in series [3], 0.51 µg/mL (≈ 1.67 µM); in series [27], 45 µg/mL (≈ 147 µM); in [29] it was 0.35 µg/mL (≈ 1.14 µM); in series [30] it was 13.1 µg/mL (≈ 42.8 µM); in series [32], 0.94 µg/mL (≈ 3.07 µM). The molecule also came in with an MIC in series [33] of 2.8 µg/mL (≈ 9.14 µM). The minimal fungicidal concentration (MFC) is 50 µg/mL (≈ 163 µM) in series [14], 12.5 µg/mL (≈ 40.8 µM) in series [20], 25 µg/mL (≈ 81.6 µM) in [2] and 80 µg/mL (≈ 261 µM) in [25].
With `CCCCCCCCCCCCCCC1(O)C=CC2=[N+](C)CCCN21.[I-]` (centres undefined), the minimal fungicidal concentration (MFC) in series [14] was found to be 0.63 µg/mL; in series [20], 0.31 µg/mL; in [34], 10 µg/mL; in series [2], 0.31 µg/mL; in series [35], 2.5 µg/mL; in series [7], 5 µg/mL. The MFC in series [32] came out at 10 µg/mL. Besides, the MIC in [14] is 0.63 µg/mL; in series [19], 1.25 µg/mL; in series [20] it was 0.23 µg/mL; in series [2], 0.31 µg/mL; in series [23], 1.88 µg/mL; in series [3] it was 1.88 µg/mL. Besides, in [7], the MIC was 1.88 µg/mL. The IC50 in series [5] was found to be 16.5 µg/mL. For the same molecule, in series [6], the selectivity ratio amounted to 53.
Take `CCCCCCCCCCCCCCCCCCC1(O)C=CC2=[N+](C)CCCN21.[I-]` (centres undefined): the outcome in series [1] was inactive. For the same molecule, the figures for the minimum fungicidal concentration (MFC) in series [2] and in series [3] were 1.97 µg/mL and 2.5 µg/mL, respectively. Moreover, the MIC was determined as 1.61 µg/mL in series [2], 2.5 µg/mL in series [3] and 10 µg/mL in [7]. The molecule further had an IC50 in series [5] of 12.3 µg/mL. Moreover, in series [6], the selectivity ratio stood at 6.
For the molecule `CCCCCCC1(O)C=CC2=[N+](C)CCCN21.[I-]` (centres undefined), the outcome in series [1], in [4] and in series [36] was inactive. For the same molecule, the IC50 in [5] is more than 25 µg/mL.
With `C[C@@H]1[C@H](O)[C@@H](C)/C=C/C=C/C=C/C=C/C=C/C=C/C=C/[C@H](O[C@@H]2O[C@H](C)[C@@H](O)[C@H](N)[C@@H]2O)C[C@@H]2O[C@](O)(C[C@@H](O)C[C@@H](O)[C@H](O)CC[C@@H](O)C[C@@H](O)CC(=O)O[C@H]1C)C[C@H](O)[C@H]2C(=O)O` [AMPHOTERICIN B], the minimum fungicidal concentration (MFC) is 0.57 µg/mL (≈ 0.617 µM) in series [14], 0.31 µg/mL (≈ 0.335 µM) in series [20], 10 µg/mL (≈ 10.8 µM) in series [37] and 5 µg/mL (≈ 5.41 µM) in series [38]. The MIC in [14] turned out to be 0.57 µg/mL (≈ 0.617 µM); in series [20], 0.16 µg/mL (≈ 0.173 µM); in series [37], 1.5 µg/mL (≈ 1.62 µM); in series [35], 0.94 µg/mL (≈ 1.02 µM); in [29], 1.88 µg/mL (≈ 2.03 µM). Also, the IC50 in series [5] was found to be 4.7 µg/mL (≈ 5.09 µM). In addition, the result in series [39] was inactive.
As to `CCCCCCCCCCCCC1(O)C=CC2=[N+](C)CCCN21.[I-]` (centres undefined), the MFC in [2] was found to be 0.63 µg/mL; in series [3], 10 µg/mL; in [7] it was 10 µg/mL. Moreover, the figures for the minimal inhibitory concentration (MIC) in series [2], in [3] and in series [7] were 0.63 µg/mL, 7.5 µg/mL and 5 µg/mL, respectively. The half-inhibitory concentration (IC50) in [5] worked out at 18.3 µg/mL. In series [6], the selectivity ratio came to 29.
